Data from ChEMBL document CHEMBL3046679, “Design, synthesis, and biological activities of arylmethylamine substituted chlorotriazine and methylthiotriazine compounds” (J Agric Food Chem, 2011).
Activity calls are given as the source filed them. The calls are words filed in the database; no cut-off is given here.

How the values were obtained:
Aphididae = assay: Insecticidal activity against Aphididae (aphids) assessed as mortality at 1000 ppm by leaf-disk assay; assay type: functional, organism-based
How it was run: (§1)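 Leaf-disk assay at 1000 ppm, three replicates. Plates kept 5–9 days in controlled-environment cabinets. Mortality judged against untreated wells: 99 for significant mortality, 0 otherwise. Values are the mean of three; thiamethoxam and indoxacarb used as positive controls.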

Amaranthus retroflexus [1] = assay: Herbicidal activity against Amaranthus retroflexus assessed as growth inhibition at 1 kg/ha preemergence treatment by glasshouse test; assay type: functional; conditions: pre-emergence, read-out: GI
How it was run: (§2)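 Glasshouse screen with pre- or postemergence application at 1.0 kg/ha. Result given as percent inhibition of plant growth; norflurazon and glyphosate used as controls.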

Phytophthora infestans = assay: Fungicidal activity against Phytophthora infestans assessed as inhibition of mycelia growth at 200 ppm; assay type: functional, organism-based
Stellaria media [2] = assay: Herbicidal activity against Stellaria media assessed as growth inhibition at 1 kg/ha postemergence treatment by glasshouse test; assay type: functional; conditions: post-emergence, read-out: GI; how it was run: as §2
Fusarium graminearum = assay: Fungicidal activity against Fusarium graminearum assessed as inhibition of mycelia growth at 2 ppm; assay type: functional, organism-based
How it was run: (§3)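 Mycelial growth test in 96-well plates: compound incorporated into artificial growth medium at 2 ppm, two replicates per rate. Each well scored 99 for complete, 55 for partial or 0 for no inhibition. Values are the mean across replicates; azoxystrobin and prochloraz used as positive controls.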

Botrytis cinerea = assay: Fungicidal activity against Botryotinia fuckeliana assessed as inhibition of mycelia growth at 2 ppm; assay type: functional, organism-based; how it was run: as §3
Brassica napus [3] = assay: Herbicidal activity against Brassica napus (oilseed rape) at 1.5 kg/ha postemergence treatment measured after 10 days by glasshouse test; assay type: functional; conditions: post-emergence, 240 h
How it was run: (§4)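 Glasshouse pre/postemergence test, each treatment in triplicate. Above-ground fresh weight measured 10 days after treatment. Result expressed as percent inhibition versus control, from 0 (no control) to 100 (complete control); glyphosate used as positive control.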

Brassica napus [4] = assay: Herbicidal activity against Brassica napus (oilseed rape) at 1.5 kg/ha preemergence treatment measured after 10 days by glasshouse test; assay type: functional; conditions: pre-emergence, 240 h; how it was run: as §4
Amaranthus retroflexus [5] = assay: Herbicidal activity against Amaranthus retroflexus assessed as growth inhibition at 1 kg/ha postemergence treatment by glasshouse test; assay type: functional; conditions: post-emergence, read-out: GI; how it was run: as §2
Pythium dissimile = assay: Fungicidal activity against Pythium dissimile assessed as inhibition of mycelia growth at 2 ppm; assay type: functional, organism-based; how it was run: as §3
Poa annua = assay: Herbicidal activity against Poa annua assessed as growth inhibition at 32 ppm by 96-well plate test; assay type: functional; conditions: read-out: GI
How it was run: (§5)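 96-well plate herbicide screen: Arabidopsis thaliana at 10 ppm and Poa annua at 32 ppm, two replicates. Plates incubated seven days in a controlled-environment cabinet. Each replicate scored 0 (no visible effect) or 99 (herbicidal effect); values are the mean of the two. Atrazine used as reference.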

Lolium perenne [6] = assay: Herbicidal activity against Lolium perenne (perennial ryegrass) assessed as growth inhibition at 1 kg/ha preemergence treatment by glasshouse test; assay type: functional; conditions: pre-emergence, read-out: GI; how it was run: as §2
Digitaria sanguinalis [7] = assay: Herbicidal activity against Digitaria sanguinalis (hairy crabgrass) assessed as growth inhibition at 1 kg/ha postemergence treatment by glasshouse test; assay type: functional; conditions: post-emergence, read-out: GI; how it was run: as §2
Heliothis virescens = assay: Insecticidal activity against Lepidoptera Heliothis virescens (tobacco budworm) assessed as mortality at 1000 ppm by leaf-disk assay; assay type: functional, organism-based; how it was run: as §1
Zymoseptoria tritici = assay: Fungicidal activity against Zymoseptoria tritici assessed as inhibition of mycelia growth at 100 ppm; assay type: functional, organism-based
Arabidopsis thaliana = assay: Herbicidal activity against Arabidopsis thaliana assessed as growth inhibition at 10 ppm by 96-well plate test; assay type: functional; conditions: read-out: GI; how it was run: as §5
Lolium perenne [8] = assay: Herbicidal activity against Lolium perenne (perennial ryegrass) assessed as growth inhibition at 1 kg/ha postemergence treatment by glasshouse test; assay type: functional; conditions: post-emergence, read-out: GI; how it was run: as §2
Digitaria sanguinalis [9] = assay: Herbicidal activity against Digitaria sanguinalis (hairy crabgrass) assessed as growth inhibition at 1 kg/ha preemergence treatment by glasshouse test; assay type: functional; conditions: pre-emergence, read-out: GI; how it was run: as §2
Stellaria media [10] = assay: Herbicidal activity against Stellaria media assessed as growth inhibition at 1 kg/ha preemergence treatment by glasshouse test; assay type: functional; conditions: pre-emergence, read-out: GI; how it was run: as §2
Echinochloa crus-galli [11] = assay: Herbicidal activity against Echinochloa crus-galli (barnyard grass) at 1.5 kg/ha postemergence treatment measured after 10 days by glasshouse test; assay type: functional; conditions: post-emergence, 240 h; how it was run: as §4
Echinochloa crus-galli [12] = assay: Herbicidal activity against Echinochloa crus-galli (barnyard grass) at 1.5 kg/ha preemergence treatment measured after 10 days by glasshouse test; assay type: functional; conditions: pre-emergence, 240 h; how it was run: as §4
Alternaria solani = assay: Fungicidal activity against Alternaria solani assessed as inhibition of mycelia growth at 2 ppm; assay type: functional, organism-based; how it was run: as §3
Uromyces viciae-fabae = assay: Fungicidal activity against Uromyces viciae-fabae assessed as inhibition of mycelia growth at 100 ppm; assay type: functional, organism-based
How it was run: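 Leaf-piece assay on bean at 100 ppm, with compound applied before spore inoculation and two replicates. Each well scored 99 for complete inhibition, 55 for partial and 0 for none; value is the mean score across replicates.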

SMILES | mortality (Aphididae) | inhibition of growth at 1000 g/ha (Amaranthus retroflexus [1]) | inhibition (Phytophthora infestans) | inhibition of growth at 1000 g/ha (Stellaria media [2]) | inhibition (Fusarium graminearum) | inhibition at 1500 g/ha (Brassica napus [3]) | inhibition at 1500 g/ha (Brassica napus [4]) | inhibition of growth at 1000 g/ha (Amaranthus retroflexus [5]) | inhibition (Pythium dissimile) | inhibition of growth at 32 ppm (Poa annua) | inhibition of growth at 1000 g/ha (Lolium perenne [6]) | inhibition of growth at 1000 g/ha (Digitaria sanguinalis [7]) | mortality (Heliothis virescens) | inhibition of growth at 10 ppm (Arabidopsis thaliana) | inhibition of growth at 1000 g/ha (Lolium perenne [8]) | inhibition of growth at 1000 g/ha (Digitaria sanguinalis [9]) | inhibition of growth at 1000 g/ha (Stellaria media [10]) | inhibition at 1500 g/ha (Echinochloa crus-galli [11]) | inhibition at 1500 g/ha (Echinochloa crus-galli [12]) | inhibition (Alternaria solani) | also measured
CSc1nc(NCc2ccc(F)cc2)nc(NC(C)C)n1 | inactive | 100% | inactive | 100% | inactive | 100% | 100% | 100% | inactive | 0% | 50% | 80% | inactive | 99% | 80% | 0% | 90% | 100% | 21.4% | – | inhibition (Botrytis cinerea): inactive; inhibition (Zymoseptoria tritici): inactive
CC(C)Nc1nc(Cl)nc(NCc2cc(-c3ccccc3)no2)n1 | inactive | – | inactive | – | inactive | 42.4% | 20.1% | – | inactive | – | – | – | Active | – | – | – | – | 17.7% | 4.3% | inactive | –
CC(C)Nc1nc(Cl)nc(NCc2cnc(Br)s2)n1 | inactive | – | inactive | – | inactive | 10% | 5.2% | – | inactive | – | – | – | inactive | – | – | – | – | 10.4% | 11.3% | inactive | inhibition (Botrytis cinerea): inactive; inhibition (Uromyces viciae-fabae): inactive; inhibition (Zymoseptoria tritici): inactive
O=C(O)CNCP(=O)(O)O [GLYPHOSATE] | – | 90% | – | 80% | – | – | – | 90% | – | – | 0% | 90% | – | – | 80% | 0% | 0% | – | – | – | –
CCNc1nc(Cl)nc(NC(C)C)n1 [ATRAZINE] | – | 100% | inactive | 100% | inactive | 100% | 100% | 100% | inactive | 0% | 80% | 70% | inactive | 99% | 100% | 0% | 90% | 100% | 100% | inactive | inhibition (Botrytis cinerea): inactive
CC(C)Nc1nc(Cl)nc(NCC2CCCO2)n1 (centres undefined) | – | – | – | – | – | 100% | 100% | – | – | – | – | – | – | – | – | – | – | 41.3% | 46.4% | – | –
CSc1nc(NCc2cnc(Br)s2)nc(NC(C)C)n1 | – | – | – | – | – | 100% | 87.1% | – | – | – | – | – | – | – | – | – | – | 92% | 74.6% | – | –
CSc1nc(NCc2ccc(Cl)nc2)nc(NC(C)C)n1 | – | 100% | inactive | 100% | inactive | 100% | 100% | 70% | inactive | 0% | 10% | 90% | inactive | 99% | 50% | 0% | 90% | 88.6% | 88.6% | inactive | inhibition (Botrytis cinerea): Active; inhibition (Zymoseptoria tritici): inactive
CCNc1nc(NC(C)C)nc(SC)n1 [AMETRYNE] | inactive | 100% | inactive | 100% | inactive | 100% | 100% | 100% | inactive | 0% | 90% | 100% | inactive | 99% | 100% | 90% | 90% | 100% | 100% | inactive | inhibition (Zymoseptoria tritici): inactive
CNc1cnn(-c2cccc(C(F)(F)F)c2)c(=O)c1Cl [NORFLURAZONE] | – | – | – | – | – | – | – | – | – | 99% | – | – | – | 99% | – | – | – | – | – | – | –
